Results reported in ChEMBL document CHEMBL5329174, “Discovery of benzoxazole-thiazolidinone hybrids as promising antibacterial agents against Staphylococcus aureus and Enterococcus species” (RSC Med Chem, 2023).
In brackets after ≈: the same amount, converted by molar mass.

Tests used:
Staphylococcus aureus = test: Antibacterial activity against Staphylococcus aureus ATCC 29213 assessed as reduction in bacterial growth; assay type: functional
Outline: (§1)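 CLSI broth microdilution in cation-supplemented Mueller–Hinton broth II; overnight starter cultures (37 °C, shaking, 18–24 h) adjusted by OD600 to ~10^6 CFU/mL. Compounds dosed from DMSO stocks (10 mg/mL stock) as two-fold dilutions, 64–0.5 mg/L. Plates held 37 °C, 18–24 h. MIC = lowest concentration without visible growth. Three independent runs, each in duplicate.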

Acinetobacter baumannii = test: Antibacterial activity against Acinetobacter baumannii BAA-1605 assessed as reduction in bacterial growth; assay type: functional; outline: as §1
Pseudomonas aeruginosa = test: Antibacterial activity against Pseudomonas aeruginosa ATCC 27853 assessed as reduction in bacterial growth; assay type: functional; outline: as §1
Escherichia coli = test: Antibacterial activity against Escherichia coli ATCC 25922 assessed as reduction in bacterial growth; assay type: functional; outline: as §1
Klebsiella pneumoniae = test: Antibacterial activity against Klebsiella pneumoniae BAA-1705 assessed as reduction in bacterial growth; assay type: functional; outline: as §1
[1] = Cytotoxicity against african green monkey Vero cells assessed as reduction in cell viability incubated for 72 hrs by MTT assay; assay type: toxicity, cell-based; details: chlorocebus sabaeus
Outline: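 Vero (ATCC CCL-81) cells seeded at ~10^3 per well, 37 °C, 5% CO2. After 24 h, compound added at 100–12.5 μg/mL for 72 h. MTT then given for 4 h at 37 °C, formazan dissolved in DMSO, absorbance read at 540 nm. CC50 taken as the concentration giving 50% viability loss; doxorubicin as positive control; triplicate.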

Compound	MIC (Staphylococcus aureus) [µg/mL]	MIC (Acinetobacter baumannii) [µg/mL]	MIC (Pseudomonas aeruginosa) [µg/mL]	MIC (Escherichia coli) [µg/mL]	MIC (Klebsiella pneumoniae) [µg/mL]	CC50 at 72 h [1] [µg/mL]
COc1cccc2c1C(=O)c1c(O)c3c(c(O)c1C2=O)C[C@@](O)(C(=O)CO)C[C@@H]3O[C@H]1C[C@H](N)[C@H](O)[C@H](C)O1 [DOXORUBICIN]						10 (≈ 18.4 µM)
COc1ccc(/C=C2\S/C(=N/c3nc4ccccc4o3)NC2=O)cc1	> 64	> 64	> 64	> 64	> 64	
O=C1CS/C(=N/c2nc3ccccc3o2)N1	8 (≈ 34.3 µM)	> 64	> 64	> 64	> 64	
CN(C)c1ccc(/C=C2\S/C(=N/c3nc4ccccc4o3)NC2=O)cc1	> 64	> 64	> 64	> 64	> 64	
O=C1N/C(=N\c2nc3ccccc3o2)S/C1=C\c1cccs1	16 (≈ 48.9 µM)	> 64	> 64	> 64	> 64	
O=C1N/C(=N\c2nc3ccccc3o2)S/C1=C\c1ccco1	8 (≈ 25.7 µM)	> 64	> 64	> 64	> 64	

Now from value to compound, other results behind:

MIC (Staphylococcus aureus) [µg/mL]	MIC (Acinetobacter baumannii) [µg/mL]	MIC (Pseudomonas aeruginosa) [µg/mL]	MIC (Escherichia coli) [µg/mL]	MIC (Klebsiella pneumoniae) [µg/mL]	Compound	CC50 at 72 h [1] [µg/mL]
8 (≈ 22.5 µM)	> 64	> 64	> 64	> 64	O=C1N/C(=N\c2nc3ccccc3o2)S/C1=C\c1ccc(Cl)cc1	
> 64	> 64	> 64	> 64	> 64	O=C1N/C(=N\c2nc3ccccc3o2)S/C1=C\c1cccc([N+](=O)[O-])c1	
16 (≈ 45 µM)	> 64	> 64	> 64	> 64	O=C1N/C(=N\c2nc3ccccc3o2)S/C1=C\c1ccccc1Cl	
8 (≈ 21.8 µM)	> 64	> 64	> 64	> 64	O=C1N/C(=N\c2nc3ccccc3o2)S/C1=C\c1ccccc1[N+](=O)[O-]	
> 64	> 64	> 64	> 64	> 64	O=C1N/C(=N\c2nc3ccccc3o2)S/C1=C\c1ccc([N+](=O)[O-])cc1	
16 (≈ 47.1 µM)	> 64	> 64	> 64	> 64	O=C1N/C(=N\c2nc3ccccc3o2)S/C1=C\c1ccccc1F	
4 (≈ 11.9 µM)	> 64	> 64	> 64	> 64	O=C1N/C(=N\c2nc3ccccc3o2)S/C1=C\c1ccccc1O	
32 (≈ 87.1 µM)	> 64	> 64	> 64	> 64	CSc1ccc(/C=C2\S/C(=N/c3nc4ccccc4o3)NC2=O)cc1	
